Measured values as given in ChEMBL document CHEMBL1133462, “Discovery of novel and potent retinoic acid receptor alpha agonists: syntheses and evaluation of benzofuranyl-pyrrole and benzothiophenyl-pyrrole derivatives” (2000).

Assays:
[1] = target: T1, Retinoic acid receptor beta (Homo sapiens) (UniProt P10826); test: Inhibition of [3H]ATRA binding to Retinoic acid receptor beta (RAR-beta)
T1 sequence (whole entry): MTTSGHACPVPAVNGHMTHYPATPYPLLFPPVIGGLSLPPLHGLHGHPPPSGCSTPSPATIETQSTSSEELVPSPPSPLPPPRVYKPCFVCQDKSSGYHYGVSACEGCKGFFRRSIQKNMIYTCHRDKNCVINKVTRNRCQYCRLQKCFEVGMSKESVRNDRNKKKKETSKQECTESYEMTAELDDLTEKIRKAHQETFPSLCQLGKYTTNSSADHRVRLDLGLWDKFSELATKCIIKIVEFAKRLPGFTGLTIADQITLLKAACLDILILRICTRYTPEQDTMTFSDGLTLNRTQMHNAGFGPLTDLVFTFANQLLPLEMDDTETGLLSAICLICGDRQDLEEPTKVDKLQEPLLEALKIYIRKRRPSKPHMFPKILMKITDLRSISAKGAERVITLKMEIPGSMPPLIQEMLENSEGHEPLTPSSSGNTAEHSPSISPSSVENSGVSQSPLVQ
Outline: (§1)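 Competitive binding of [³H]ATRA to individual RAR subtypes. Each IC50 was divided by the ATRA IC50 to give a relative IC50. Reported as mean ± SEM, averaged from at least two experiments.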

[2] = target: T1, Retinoic acid receptor beta (Homo sapiens); test: Relative transcriptional activation in COS cells expressing Retinoic acid receptor beta compared to ATRA; type: functional, cell-based
Outline: (§2)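 COS-1 cells were lipofected with receptor and reporter vectors. After 4 h the medium was changed to DMEM/10% FBS for a further 20 h, then cells were reseeded at 3 × 10⁴/well. After 6 h, compounds were added in log dilutions from 3.0 × 10^-6 to 1.0 × 10^-10 M, in duplicate, for 48 h. Supernatant PLAP activity was measured. EC30 (concentration giving 30% of maximal response) was normalized to ATRA EC30. Values averaged from at least two experiments.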

[3] = target: T2, Retinoic acid receptor gamma (Homo sapiens) (UniProt P13631); test: Relative transcriptional activation in COS cells expressing Retinoic acid receptor gamma compared to ATRA; type: functional, cell-based; outline: as §2
T2 sequence (whole entry): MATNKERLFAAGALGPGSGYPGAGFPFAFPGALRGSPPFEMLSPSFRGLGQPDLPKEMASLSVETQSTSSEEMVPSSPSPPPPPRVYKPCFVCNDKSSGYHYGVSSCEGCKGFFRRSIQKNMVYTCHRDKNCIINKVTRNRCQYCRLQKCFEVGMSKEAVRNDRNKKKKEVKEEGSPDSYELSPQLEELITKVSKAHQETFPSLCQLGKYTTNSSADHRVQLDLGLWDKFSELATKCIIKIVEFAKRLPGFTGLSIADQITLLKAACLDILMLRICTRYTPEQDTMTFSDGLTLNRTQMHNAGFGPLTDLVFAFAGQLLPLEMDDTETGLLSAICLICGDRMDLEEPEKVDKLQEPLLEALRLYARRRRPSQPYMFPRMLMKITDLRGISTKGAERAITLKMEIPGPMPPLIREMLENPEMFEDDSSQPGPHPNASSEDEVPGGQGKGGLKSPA

[4] = Inhibition of LPS-induced mouse B-lymphocyte proliferation (Mean of IC50/ATRA IC50); type: functional
Outline: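 BALB/c splenocytes at 1.2 × 10⁵ cells/well in RPMI-1640 with 50 µM 2-mercaptoethanol, 10% FBS and 5 µg/mL E. coli LPS. Compounds were tested in log dilutions from 1.0 × 10^-6 to 1.0 × 10^-12 M final, in triplicate, for 3 days at 37 °C and 5% CO₂. IC50 was fitted by nonlinear regression and divided by the ATRA IC50. Reported as mean ± SEM of triplicates.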

[5] = target: T3, Retinoic acid receptor alpha (Homo sapiens) (UniProt P10276); test: Inhibition of [3H]-ATRA binding to Retinoic acid receptor alpha (RAR-alpha); outline: as §1
T3 sequence (whole entry): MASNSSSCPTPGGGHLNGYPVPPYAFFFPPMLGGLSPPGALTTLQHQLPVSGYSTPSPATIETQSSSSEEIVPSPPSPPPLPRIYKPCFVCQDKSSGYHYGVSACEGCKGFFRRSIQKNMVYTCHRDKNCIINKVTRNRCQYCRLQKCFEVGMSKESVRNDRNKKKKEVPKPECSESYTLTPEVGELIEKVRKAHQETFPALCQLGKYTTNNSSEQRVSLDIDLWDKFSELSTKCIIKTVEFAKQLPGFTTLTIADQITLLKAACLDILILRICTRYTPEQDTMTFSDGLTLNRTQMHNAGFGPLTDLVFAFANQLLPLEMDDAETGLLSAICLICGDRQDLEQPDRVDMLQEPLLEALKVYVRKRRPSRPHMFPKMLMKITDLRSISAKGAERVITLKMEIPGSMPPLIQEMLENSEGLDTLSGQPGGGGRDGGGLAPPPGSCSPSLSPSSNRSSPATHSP

[6] = target: T3, Retinoic acid receptor alpha (Homo sapiens); test: Relative transcriptional activation in COS cells expressing Retinoic acid receptor alpha compared to ATRA; type: functional, cell-based; outline: as §2

Compound | Relative IC50 [1] [nM] | Relative EC30 [2] [nM] | Relative EC30 [3] [nM] | Relative IC50 [4] | Relative IC50 [5] [nM] | Relative EC30 [6] [nM]
Cc1ccc(C)c2oc(-c3ccc(-c4ccc(C(=O)O)cc4)[nH]3)cc12 | 490 | 25 | 240 | 0.76 | 1.4 | 0.37
O=C(O)c1ccc(-c2ccc(-c3cc4c(C(F)(F)F)ccc(F)c4o3)[nH]2)cc1 | 500 | 8.5 | 110 | 0.37 | 1.9 | 0.29
Cc1ccc(C)c2sc(-c3ccc(-c4ccc(C(=O)O)cc4)[nH]3)cc12 |  | 130 | 840 | 0.75 | 6.1 | 1.3
Cc1cc(C)c2oc(-c3ccc(-c4ccc(C(=O)O)cc4)[nH]3)cc2c1C |  | 200 | 480 | 2.2 | 9.4 | 2
Cc1cc(C)c2oc(-c3ccc(-c4ccc(C(=O)O)cc4)[nH]3)cc2c1 |  | 380 | 890 | 1.2 | 16 | 1
Cc1cccc2cc(-c3ccc(-c4ccc(C(=O)O)cc4)[nH]3)oc12 |  | 92 | 1000 | 0.98 | 1.6 | 0.8
Cc1cc(C)c2sc(-c3ccc(-c4ccc(C(=O)O)cc4)[nH]3)cc2c1 |  | 1300 | 2900 | 3.6 | 62 | 2.4
Cc1ccc2cc(-c3ccc(-c4ccc(C(=O)O)cc4)[nH]3)oc2c1C |  | 160 | 2000 | 2.4 | 12 | 3.1
COc1ccc(C)c2oc(-c3ccc(-c4ccc(C(=O)O)cc4)[nH]3)cc12 |  | 730 | 3700 | 4.7 | 15 | 6
O=C(O)c1ccc(-c2ccc(-c3cc4c(Cl)ccc(Cl)c4o3)[nH]2)cc1 | 690 | 110 | 820 | 1.3 | 1.5 | 0.7
